Measured values as given in ChEMBL document CHEMBL1121448, “Adrenergic receptor agonists. Benzofuranylethanolamines” (1980).

What was measured:
[1] = molecular target: Beta-2 adrenergic receptor (Homo sapiens) (UniProt P07550); experiment: Tested for agonistic effect on peripheral vascular resistance (PR) against beta 2 adrenergic receptor in cat; assay type: functional; conditions: Felis catus; target entry is the homologue from another species
Outline: (§1)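 Reserpinized, bilaterally vagotomized cats, pentobarbital-anesthetized (30 mg/kg ip, then 0.1 (mg/min)/kg infusion), artificially ventilated. Heart rate was recorded by cardiotachograph from carotid pressure. Hind-leg vascular resistance was read as perfusion pressure under constant-flow autoperfusion. Test compound was infused iv into the femoral vein for 10 min at 1.0 mL/min, in five stepwise raised concentrations.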

[2] = molecular target: Beta-1 adrenergic receptor (Homo sapiens) (UniProt P08588); experiment: Tested for antagonistic effect on heart rate against beta-1 adrenergic receptor in cat; assay type: functional, tissue-based; conditions: Felis catus, target entry is the homologue from another species; outline: as §1
Sequence of Beta-1 adrenergic receptor (Homo sapiens) (P08588 whole entry, looked up): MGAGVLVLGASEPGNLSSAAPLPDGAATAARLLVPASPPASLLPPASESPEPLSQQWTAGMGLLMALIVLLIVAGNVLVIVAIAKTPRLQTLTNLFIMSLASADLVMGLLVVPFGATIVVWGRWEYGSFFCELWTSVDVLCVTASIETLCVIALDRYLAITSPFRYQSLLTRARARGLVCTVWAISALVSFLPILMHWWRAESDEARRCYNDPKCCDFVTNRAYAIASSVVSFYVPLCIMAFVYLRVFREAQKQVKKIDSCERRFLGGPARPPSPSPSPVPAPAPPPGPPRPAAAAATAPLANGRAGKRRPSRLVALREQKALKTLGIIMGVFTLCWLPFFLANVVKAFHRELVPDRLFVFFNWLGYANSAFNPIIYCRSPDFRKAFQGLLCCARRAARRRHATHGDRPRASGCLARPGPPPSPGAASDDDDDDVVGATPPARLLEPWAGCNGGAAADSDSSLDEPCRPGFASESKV

Felis catus = species: Felis catus; experiment: Intrinsic activity as percentage of heart rate (HR max) in cat was determined; assay type: functional; outline: as §1
[3] = molecular target: Beta-1 adrenergic receptor (Homo sapiens) (UniProt P08588); experiment: Tested for agonistic effect on heart rate against beta-1 adrenergic receptor in cat; assay type: functional, tissue-based; conditions: Felis catus, target entry is the homologue from another species; outline: as §1
[4] = molecular target: Beta-2 adrenergic receptor (Homo sapiens) (UniProt P07550); experiment: Tested for agonistic effect on peripheral vascular resistance (PR) against beta-2 adrenergic receptor in cat; assay type: functional; conditions: Felis catus; target entry is the homologue from another species; outline: as §1

Sequence of Beta-2 adrenergic receptor (Homo sapiens) (P07550 whole entry, looked up, the tested form may be a part): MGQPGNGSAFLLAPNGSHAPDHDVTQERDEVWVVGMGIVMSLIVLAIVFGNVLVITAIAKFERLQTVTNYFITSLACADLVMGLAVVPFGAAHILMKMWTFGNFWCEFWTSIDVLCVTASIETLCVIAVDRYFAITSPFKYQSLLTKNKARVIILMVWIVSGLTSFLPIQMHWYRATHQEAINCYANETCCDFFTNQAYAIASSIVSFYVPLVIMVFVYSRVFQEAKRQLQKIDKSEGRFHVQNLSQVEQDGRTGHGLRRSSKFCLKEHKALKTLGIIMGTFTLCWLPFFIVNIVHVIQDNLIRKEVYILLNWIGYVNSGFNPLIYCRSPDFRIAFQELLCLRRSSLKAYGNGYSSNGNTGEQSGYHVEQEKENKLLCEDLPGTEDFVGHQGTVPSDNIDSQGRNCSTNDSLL

## CC(C)NCC(O)c1cc2ccc(O)cc2o1 (stereo not given)
[1]
  KB: 4.73 µM/kg
[2]
  KB: 4.8 µM/kg
Felis catus
  HR: 27%
[3]
  KA: 1.65 µM/kg

## CC(C)NC[C@H](O)COc1ccc(O)cc1 [PRENALTEROL]
Felis catus
  HR: 80%
[3]
  KA: 0.025 µM/kg

## CC(C)NCC(O)c1cc2cc(O)ccc2o1 (stereo not given)
[2]
  KB: 0.34 µM/kg
[4]
  KB: 1.12 µM/kg
Felis catus
  HR: 80%
[3]
  KA: 0.21 µM/kg
